Reference: ChEMBL document CHEMBL4033788, “Novel Ligustrazine-Based Analogs of Piperlongumine Potently Suppress Proliferation and Metastasis of Colorectal Cancer Cells in Vitro and in Vivo” (J Med Chem, 2018)
Active and inactive are the calls of the source. The calls are words filed in the database; no cut-off is given here.

Key:
[1] = Induction of ROS accumulation in human CCD-841 cells at 1 to 10 uM up to 3 hrs by DCFH-DA staining-based fluorescence spectrometric analysis; format: cell-based; conditions: ccd-841, 3 h
In short: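 HCT-116 and CCD-841 cells treated in triplicate at 1, 5 and 10 μM for 1, 2 and 3 h. Intracellular ROS stained with DCFH-DA and fluorescence read on a microplate reader. Values expressed relative to DMSO control, from three separate experiments.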

Mus musculus = assay: Cardiotoxicity in BALB/c nude mouse xenografted with human HCT116 cells at 2.5 to 5 mg/kg, ip administered for 21 consecutive days; format: toxicity, organism-based; conditions: in vivo
In short: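 Male BALB/c nude mice (3−5 weeks) inoculated sc with 1 × 10^7 HCT-116 cells; at tumour volume about 75 mm3 randomized (n = 8 per group) and dosed ip daily at 2.5 or 5 mg/kg for 21 consecutive days. Body weights monitored; liver, kidney, lung and heart inspected for size and morphology at sacrifice.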

[2] = Stability of compound in human HCT116 cells at 1 uM after 4 hrs by LC-MS/MS analysis; format: ADME, cell-based; conditions: hct-116, 4 h
A549 = assay: Antiproliferative activity against human A549 cells after 72 hrs by MTT assay; format: functional, cell-based; conditions: A549, 72 h
[3] = molecular target: RAC-alpha serine/threonine-protein kinase (Homo sapiens) (UniProt P31749); assay: Inhibition of TGF-beta1-induced AKT phosphorylation in human HCT116 cells after 48 hrs by Western blot analysis; format: cell-based
In short: (§1)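 HCT-116 cells treated with or without TGF-β1 (10 ng/mL) for 48 h, with or without test agent. Lysates (20 μg/lane) run on 7.5% SDS-PAGE and transferred to PVDF. Probed for p-Akt (Ser473), Akt, p-GSK-3β (S9), GSK-3β, E-cadherin, MMP-9 and β-actin, detected by ECL. Densitometry relative to β-actin or total protein. Three independent experiments.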

[4] = molecular target: T1, Catenin beta-1 (Homo sapiens) (UniProt P35222); assay: Inhibition of TGF-beta1-regulated decrease in cytoplasmic beta-catenin in human HCT116 cells at 2 to 50 nM after 48 hrs by Western blot analysis; format: cell-based
T1 sequence (whole entry): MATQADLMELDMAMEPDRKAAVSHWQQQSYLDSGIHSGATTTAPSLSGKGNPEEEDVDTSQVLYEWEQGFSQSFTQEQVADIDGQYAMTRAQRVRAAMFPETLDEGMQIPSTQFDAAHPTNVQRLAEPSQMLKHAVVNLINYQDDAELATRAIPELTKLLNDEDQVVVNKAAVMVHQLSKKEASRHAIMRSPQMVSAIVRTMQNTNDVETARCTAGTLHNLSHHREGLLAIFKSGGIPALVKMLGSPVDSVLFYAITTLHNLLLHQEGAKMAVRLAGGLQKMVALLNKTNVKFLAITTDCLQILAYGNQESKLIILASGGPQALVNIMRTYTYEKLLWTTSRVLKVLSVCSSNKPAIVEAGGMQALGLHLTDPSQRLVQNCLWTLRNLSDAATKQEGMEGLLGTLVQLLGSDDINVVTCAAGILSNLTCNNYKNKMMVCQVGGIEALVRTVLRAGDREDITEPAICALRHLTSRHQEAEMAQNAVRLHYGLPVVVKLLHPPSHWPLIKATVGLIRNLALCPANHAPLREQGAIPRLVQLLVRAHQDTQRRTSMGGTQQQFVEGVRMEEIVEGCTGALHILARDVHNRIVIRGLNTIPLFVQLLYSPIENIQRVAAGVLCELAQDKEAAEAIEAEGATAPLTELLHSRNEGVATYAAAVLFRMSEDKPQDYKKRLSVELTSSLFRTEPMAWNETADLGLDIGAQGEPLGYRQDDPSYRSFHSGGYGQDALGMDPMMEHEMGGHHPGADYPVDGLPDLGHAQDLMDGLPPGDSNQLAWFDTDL
In short: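 Cytoplasmic and nuclear β-catenin were measured by Western blot in HCT-116 cells given TGF-β1 (10 ng/mL) for 48 h, with or without compound, against 0.1% DMSO vehicle. Lysates (20 μg/lane) were run on 7.5% gels and transferred to PVDF, with Lamin A among the antibodies used. Blots were read by ECL and densitometry, n = 3 independent experiments.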

[5] = Acute toxicity in ICR mouse assessed as survival rate at 300 mg/kg, ip administered for 14 days relative to control; format: organism-based; conditions: in vivo
HCT-116 [6] = assay: Antitumor activity against human HCT116 cells xenografted in BALB/c nude mouse assessed as reduction in tumor volume at 2.5 to 5 mg/kg, ip administered daily for 21 consecutive days; format: functional, organism-based
In short: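 Male BALB/c nude mice, 3–5 weeks old, inoculated subcutaneously with 1 × 10^7 HCT-116 cells. At about 75 mm³ tumor volume, randomized (n = 8/group) and dosed intraperitoneally daily. Volume by caliper as d² × D/2. At the end, tumors excised and weighed; inhibition = (Wcontrol − Wtreated)/Wcontrol × 100%.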

[7] = molecular target: Glycogen synthase kinase-3 beta (Homo sapiens) (UniProt P49841); assay: Inhibition of TGF-beta1-induced GSK-3beta phosphorylation in human HCT116 cells at 50 nM after 48 hrs by Western blot analysis; format: cell-based; in short: as §1
HCT-116 [8] = assay: Antimigratory activity in human HCT116 cells assessed as inhibition of TGF-beta1-induced cell migration at 50 nM after 48 hrs by trans-well assay; format: functional, cell-based
In short: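 HCT-116 cells (1 × 10^5/well) placed in upper chambers of 8 μm pore transwells. Lower chambers held, in triplicate, medium alone or TGF-β1 (10 ng/mL) with or without test agents (2, 10, 50 nM) for 48 h. Non-migrated cells removed, migrated cells stained with crystal violet, 10 fields per well counted blinded. Three independent experiments.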

HCT-116 [9] = assay: Inhibition of IL-1beta-mediated adhesion of human rhodamine 123-labeled HCT116 cells to HUVEC at 50 nM after 1 hr by fluoresence assay; format: functional, cell-based
In short: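 HUVEC monolayers pretreated with or without IL-1β (1 ng/mL) for 4 h, then washed. Rhodamine 123-labeled HCT-116 cells added with vehicle or test agent (2, 10, 50 nM) at 37 °C for 1 h. Non-adherent cells washed off; percent adhered cells determined by fluorescence microscopy. Three separate experiments.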

HCT-116 [10] = assay: Inhibition of TGF-beta1-induced increase in expression levels of MMP-9 protein in human HCT116 cells at 50 nM after 48 hrs by Western blot analysis; format: functional, cell-based
In short: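 HCT-116 cells (1 × 10^6/well, plated overnight) were exposed to TGF-β1 (10 ng/mL) for 48 h, with or without test compound; vehicle was 0.1% DMSO. Lysates (20 μg/lane) were run on 7.5% SDS-PAGE and blotted to PVDF, with primary antibody overnight at 4 °C and HRP/ECL detection. Band densities were normalised to β-actin across three independent experiments.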

HCT-116 [11] = assay: Inhibition of TGF-beta1-induced decrease in expression levels of E-cadherin protein in human HCT116 cells at 50 nM after 48 hrs by Western blot analysis; format: functional, cell-based; in short: as §1
HCT-116 [12] = assay: Antiproliferative activity against human HCT116 cells at 8 uM pretreated with GSH for 1 hr measured after 72 hrs by MTT assay; format: functional, cell-based
In short: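 HCT-116 cells pretreated with or without GSH (10 mM) for 1 h, washed, then treated for 72 h. Viability measured by MTT and inhibitory rates calculated. Mean ± SD of three independent experiments.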

Glycogen synthase kinase-3 beta (Homo sapiens), sequence (P49841 whole entry, looked up): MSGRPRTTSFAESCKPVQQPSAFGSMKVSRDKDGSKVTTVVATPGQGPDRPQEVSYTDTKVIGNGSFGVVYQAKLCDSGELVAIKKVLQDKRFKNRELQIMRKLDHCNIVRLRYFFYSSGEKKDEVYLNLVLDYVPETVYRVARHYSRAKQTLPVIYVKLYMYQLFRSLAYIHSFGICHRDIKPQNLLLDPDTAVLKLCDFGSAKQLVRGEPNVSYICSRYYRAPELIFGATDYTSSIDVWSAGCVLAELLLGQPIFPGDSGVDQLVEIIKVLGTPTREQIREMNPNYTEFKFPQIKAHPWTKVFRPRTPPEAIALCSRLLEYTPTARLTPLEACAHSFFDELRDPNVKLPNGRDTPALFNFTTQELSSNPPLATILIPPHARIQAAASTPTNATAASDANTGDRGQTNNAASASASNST
RAC-alpha serine/threonine-protein kinase (Homo sapiens), sequence (P31749 whole entry): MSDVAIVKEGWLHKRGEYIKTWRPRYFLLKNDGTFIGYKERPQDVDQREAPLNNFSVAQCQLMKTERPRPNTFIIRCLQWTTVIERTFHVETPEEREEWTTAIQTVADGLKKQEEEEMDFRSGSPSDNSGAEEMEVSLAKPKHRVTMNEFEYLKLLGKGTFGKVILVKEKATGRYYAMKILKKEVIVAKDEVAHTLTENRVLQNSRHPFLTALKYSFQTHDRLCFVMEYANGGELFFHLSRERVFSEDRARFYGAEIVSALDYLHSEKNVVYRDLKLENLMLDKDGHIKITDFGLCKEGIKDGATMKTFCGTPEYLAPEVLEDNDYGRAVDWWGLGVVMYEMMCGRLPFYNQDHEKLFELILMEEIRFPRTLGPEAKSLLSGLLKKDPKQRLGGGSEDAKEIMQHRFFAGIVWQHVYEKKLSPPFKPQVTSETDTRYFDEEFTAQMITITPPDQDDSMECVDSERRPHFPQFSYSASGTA

## Cc1nc(C)c(/C=C/C(=O)N2CCC=C(Cl)C2=O)nc1C
[1]
  Activity: Non-Toxic
Mus musculus
  Activity: Non-Toxic
[2]
  Stability: Stable
A549
  IC50: 2.21 µM
[3]
  inhibition: Dose-dependent effect
[4]
  inhibition: Active
[5]
  survival at 336 h: 10%
HCT-116 [6]
  Activity: Active

## COc1cc(/C=C/C(=O)N2CCC=CC2=O)cc(OC)c1OC [PIPLARTINE]
[7]
  inhibition: Active
HCT-116 [8]
  Activity: Active
HCT-116 [9]
  inhibition: Active
HCT-116 [10]
  inhibition: Active
HCT-116 [11]
  inhibition: Active
HCT-116 [12]
  Activity: inactive
